From ChEMBL document CHEMBL1123704, “Synthesis of D-oxa tricyclic partial ergolines as dopamine agonists” (1987)

Assays:
Type in all cases: functional
Rattus norvegicus [1] = test: Ability to lower the serum prolactin levels in comparison with that of pergolide was determined for the control rats at ip dose of 0.005 mg/kg; settings: route intraperitoneal
Outline: (§1)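 Reserpinized male rats, test compound ip. Serum prolactin (ng/mL) was measured in control and treated groups, and the treated value was expressed as percent change from control. Means ± standard error for 10 rats, with significance versus control prolactin given as p.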

Rattus norvegicus [2] = test: Ability to lower the serum prolactin levels in comparison with that of pergolide was determined for the control rats at ip dose of 0.01 mg/kg; settings: route intraperitoneal; outline: as §1
Rattus norvegicus [3] = test: Ability to lower the serum prolactin levels in comparison with that of pergolide was determined for the control rats at ip dose of 0.05 mg/kg; settings: route intraperitoneal; outline: as §1
Rattus norvegicus [4] = test: Ability to induce contralateral rotational behavior in unilateral 6-hydroxydopamine nigrostriatal-lesioned rats and percent of rats turning was determined at intraperitoneal dosage of 1.0 mg/kg
Outline: (§2)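 Rats given unilateral 6-hydroxydopamine nigrostriatal lesions, then test compound ip. Contralateral rotation was scored as percent of rats turning and as turns in the first 15 min after turning began. Groups of 6–10 rats.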

Rattus norvegicus [5] = test: Ability to lower the serum prolactin levels in comparison with that of pergolide was determined for the drug-treated rats at ip dose of 0.005 mg/kg; settings: route intraperitoneal; outline: as §1
Rattus norvegicus [6] = test: Ability to lower the serum prolactin levels in comparison with that of pergolide was determined for the drug-treated rats at ip dose of 0.01 mg/kg; settings: route intraperitoneal; outline: as §1
Rattus norvegicus [7] = test: Ability to lower the serum prolactin levels in comparison with that of pergolide was determined for the drug-treated rats at ip dose of 0.05 mg/kg; settings: route intraperitoneal; outline: as §1
Rattus norvegicus [8] = test: Ability to lower the serum prolactin levels in comparison with that of pergolide expressed as percent inhibition change at ip dose of 0.005 mg/kg; settings: route intraperitoneal; outline: as §1
Rattus norvegicus [9] = test: Ability to lower the serum prolactin levels in comparison with that of pergolide expressed as percent inhibition change at ip dose of 0.01 mg/kg; settings: route intraperitoneal; outline: as §1
Rattus norvegicus [10] = test: Ability to lower the serum prolactin levels in comparison with that of pergolide expressed as percent inhibition change at ip dose of 0.05 mg/kg; settings: route intraperitoneal; outline: as §1
Rattus norvegicus [11] = test: Ability to induce contralateral rotational behavior in unilateral 6-hydroxydopamine nigrostriatal-lesioned rats and no. of turns was determined after 15 minutes of start at intraperitoneal dosage of 1.0 mg/kg; outline: as §2
Rattus norvegicus [12] = test: Ability to induce contralateral rotational behavior in unilateral 6-hydroxydopamine nigrostriatal-lesioned rats and percent of rats turning was determined at intraperitoneal dosage of 0.1 mg/kg; outline: as §2
Rattus norvegicus [13] = test: Ability to induce contralateral rotational behavior in unilateral 6-hydroxydopamine nigrostriatal-lesioned rats and no. of turns was determined after 15 minutes of start at intraperitoneal dosage of 0.1 mg/kg; outline: as §2
Rattus norvegicus [14] = test: Ability to lower the serum prolactin levels in comparison with that of pergolide was determined for the drug-treated rats at ip dose of 0.5 mg/kg; settings: route intraperitoneal; outline: as §1
Rattus norvegicus [15] = test: Ability to lower the serum prolactin levels in comparison with that of pergolide was determined for the drug-treated rats at ip dose of 5.0 mg/kg; settings: route intraperitoneal; outline: as §1
Rattus norvegicus [16] = test: Ability to lower the serum prolactin levels in comparison with that of pergolide expressed as percent inhibition change at ip dose of 0.5 mg/kg; settings: route intraperitoneal; outline: as §1
Rattus norvegicus [17] = test: Ability to lower the serum prolactin levels in comparison with that of pergolide expressed as percent inhibition change at ip dose of 5.0 mg/kg; settings: route intraperitoneal; outline: as §1
Rattus norvegicus [18] = test: Ability to lower the serum prolactin levels in comparison with that of pergolide was determined for the control rats at ip dose of 0.1 mg/kg; settings: route intraperitoneal; outline: as §1
Rattus norvegicus [19] = test: Ability to lower the serum prolactin levels in comparison with that of pergolide was determined for the control rats at ip dose of 0.5 mg/kg; settings: route intraperitoneal; outline: as §1
Rattus norvegicus [20] = test: Ability to lower the serum prolactin levels in comparison with that of pergolide was determined for the drug-treated rats at ip dose of 0.1 mg/kg; settings: route intraperitoneal; outline: as §1
Rattus norvegicus [21] = test: Ability to lower the serum prolactin levels in comparison with that of pergolide expressed as percent inhibition change at ip dose of 0.1 mg/kg; settings: route intraperitoneal; outline: as §1

Compound | Prolactin control (Rattus norvegicus [1]) [ng/mL] | Prolactin control (Rattus norvegicus [2]) [ng/mL] | Prolactin control (Rattus norvegicus [3]) [ng/mL] | Rats turning (Rattus norvegicus [4]) [%] | Prolactin treatment (Rattus norvegicus [5]) [ng/mL] | Prolactin treatment (Rattus norvegicus [6]) [ng/mL] | Prolactin treatment (Rattus norvegicus [7]) [ng/mL] | Change (Rattus norvegicus [8]) [%] | Change (Rattus norvegicus [9]) [%] | Change (Rattus norvegicus [10]) [%] | Turns (Rattus norvegicus [11]) | Of rats turning (Rattus norvegicus [4]) [%] | Of rats turning (Rattus norvegicus [12]) [%] | Turns (Rattus norvegicus [13]) | Prolactin treatment (Rattus norvegicus [14]) [ng/mL] | Change (Rattus norvegicus [16]) [%] | further results
CCCN1CCO[C@@H]2Cc3nc(N)ncc3C[C@H]21 | 40.6 | 52 | 45.4 | 80 | 41.2 | 33.7 | 13.8 | 1 | -31 | -70 | 33 |  |  |  |  |  | 
CCCN1C[C@H](CSC)C[C@@H]2c3cccc4[nH]cc(c34)C[C@H]21 [PERGOLIDE] | 37.7 |  | 30.4 |  | 3.5 |  | 1.6 | -91 |  | -95 | 93 | 100 | 83 | 81 |  |  | 
CCCN1CCC[C@@H]2Cc3n[nH]cc3C[C@H]21 [QUINPIROLE] |  |  |  |  |  |  | 12.3 |  |  | -61 |  | 100 | 75 |  | 7.7 | -76 | Prolactin treatment (Rattus norvegicus [15]): 2.7 ng/mL; Change (Rattus norvegicus [17]): -91%; Turns/1st (Rattus norvegicus [13]): 67; Turns/1st (Rattus norvegicus [11]): 85
CCCN1CCO[C@@H]2Cc3n[nH]cc3C[C@H]21 |  | 58 | 45.5 | 100 |  | 62 | 27 |  | 7 | -41 | 52 |  |  | 35 | 3.6 | -92 | Prolactin control (Rattus norvegicus [18]): 46.8 ng/mL; Prolactin control (Rattus norvegicus [19]): 46.8 ng/mL; Prolactin treatment (Rattus norvegicus [20]): 30.2 ng/mL; Rats turning (Rattus norvegicus [12]): 60%; Change (Rattus norvegicus [21]): -35%
CCCN1CCO[C@@H]2Cc3nc(N)sc3C[C@H]21 |  | 40.6 | 41.5 | 80 |  | 48.9 | 20.2 |  | -20 | -51 | 95 |  |  |  |  |  | 
